Series [1] relates to RAW264.7. The series is described as follows: Inhibition of LPS-induced NO production in mouse RAW264.7 cells measured after 24 hrs. It is filed as functional, cell-based. Summed up: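 RAW264.7 cells, harvested from 100 mm dishes, were seeded at 2 × 10^5 cells/well. They were pretreated with a range of sample concentrations for 30 min, then incubated 24 h with or without LPS at 1 µg/mL. Nitrite in the culture supernatant was measured by the Griess reaction, and IC50 was reported.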

For series [2], the system named is RAW264.7. As to the kind of experiment: Cytotoxicity against mouse RAW264.7 cells at concentration required inhibit NO synthesis by MTT assay. It is filed as cell-based. (Formazan colour is commonly taken as a measure of viable cells.)

The text below walks through data of ChEMBL document CHEMBL1165997, “Sesquiterpenoids from Inula lineariifolia inhibit nitric oxide production” (J Nat Prod, 2010).

On to `C=C1C(=O)O[C@H]2C=C(C)[C@@H]3CC[C@](C)(O)[C@@H]3C[C@H]12` [4-EPI-ISOINUVISCOLIDE], for which the IC50 (commonly the concentration that gives 50% inhibition) with RAW264.7 [1] (Mus musculus, RAW264.7, 24 h) turned out to be 28.7 µM. Also, the Activity result in the series on RAW264.7 [2] is recorded as “Non-toxic”.

As to `N=C(N)NN` [PIMAGEDINE], in the series with RAW264.7 [1] (Mus musculus, RAW264.7, 24 h), the IC50 is 2.7 µM. With `C=C1C(=O)O[C@H]2C=C(CCC(C)=O)[C@H](C)C[C@H](OC(=O)CC)[C@H]12`, the IC50 with RAW264.7 [1] (Mus musculus, RAW264.7, 24 h) was determined as 13.3 µM. Also, the Activity result in the series on RAW264.7 [2] is “Non-toxic”. For `C=C1C(=O)O[C@H]2C[C@H](C)[C@@H]3CC(=O)C(C)=C3C[C@H]12` [XERANTOLIDE] the same measures were 35.6 µM and “Non-toxic”. For `C[C@@H]1CC[C@@H]2[C@]3(O)[C@H]1CC[C@@]3(C)C[C@@]2(C)C(=O)O` [BRITANLIN C] the same measures were 22.8 µM and “Non-toxic”. Regarding `C[C@@H]1CC[C@H](O)[C@]2(O)CC[C@H](c3cc3=O)C[C@@]12C` [INEARIIFOLIANONE], the IC50 with RAW264.7 [1] (Mus musculus, RAW264.7, 24 h) is 12.9 µM. Further, the Activity entry in the series with RAW264.7 [2] is recorded as “Non-toxic”. As to `C=C1C(=O)O[C@@H]2C[C@H](C)C(CCC(C)=O)=CC[C@H]12` [TOMENTOSIN], the IC50 in the series with RAW264.7 [1] (Mus musculus, RAW264.7, 24 h) worked out at 9.15 µM. Moreover, the Activity entry with RAW264.7 [2] is on record as “Non-toxic”. On the same counts, the results for `C=C1C(=O)O[C@H]2C[C@@H](C)[C@@H]3[C@@H](OC(C)=O)C[C@H](O)[C@@]3(C)C[C@H]12` are 0.25 µM and “Non-toxic”. Consider `C=C1C[C@@H]2OC(=O)C(=C)[C@H]2C[C@@H]2[C@@H]1[C@@H](OC(C)=O)C[C@@]2(C)O` (stereo in doubt; 5), for which the Activity result in the series with RAW264.7 [2] was “Non-toxic”.

For `C=C1C(=O)O[C@H]2C[C@@H](C)[C@@H]3CC[C@H](O)[C@@]3(C)C[C@H]12` [PSEUDOGUAIANOLIDE], it took 0.1 µM to reach half-maximal inhibition with RAW264.7 [1] (Mus musculus, RAW264.7, 24 h) (IC50). Further, the Activity result with RAW264.7 [2] was “Non-toxic”. In the series with RAW264.7 [1] (raw264.7), `C=C1C(=O)O[C@H]2C=C(C)[C@H]3[C@@H](OC(C)=O)C[C@@](C)(O)[C@@H]3C[C@H]12` (stereo in doubt; 9) [GAILLARDIN] came in with a half-inhibitory concentration (IC50) of 2.95 µM. On to `C=C1C(=O)O[C@H]2C[C@@H](C)[C@H]3[C@@H](OC(C)=O)C[C@@](C)(O)[C@@]34O[C@H]4[C@H]12`, for which the IC50 in the series with RAW264.7 [1] (Mus musculus, RAW264.7, 24 h) is 26.2 µM. Moreover, in the series on RAW264.7 [2], the Activity entry is given as “Non-toxic”.

On to `C=C1C(=O)O[C@@H]2C[C@H](C)C(CCC(C)=O)=C[C@H](O)[C@H]12`, for which the IC50 in the series with RAW264.7 [1] (Mus musculus, RAW264.7, 24 h) was determined as 13.1 µM. The Activity entry in the series with RAW264.7 [2] was “Non-toxic”. On the same counts, the results for `C=C1C(=O)O[C@H]2C[C@@H](C)[C@@H]3[C@@H](OC(C)=O)C[C@H](O)[C@@]3(C)[C@@H](OC(C)=O)[C@H]12` are 0.11 µM and “Non-toxic”.
